A short description of the experiment: Displacement of [125I]TZDM from amyloid beta (1 to 40) aggregates after 2 hrs by gamma counting. The gist of the method:
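Competition binding against [125I]TZDM as radiolabeled standard, using Aβ1–40 aggregates; run in triplicate, results as mean ± SD.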

The Ki is a dissociation constant, usually derived from enzyme kinetics or from competition with a known ligand.

As for `COc1ccc(/C=C/C(=O)n2ccc3ccccc32)cc1`, the affinity corresponds to a Ki of 27.3 nM.
With `O=C(/C=C/c1ccccc1)n1ccc2cc(Br)ccc21` the figure was 18.9 nM; with `O=C(/C=C/c1ccccc1)n1ccc2cc(O)ccc21`, 21.6 nM.

The values are drawn from ChEMBL document CHEMBL1828568, “Novel imaging agents for β-amyloid plaque based on the N-benzoylindole core” (Bioorg Med Chem Lett, 2011).
